Some results are limits rather than exact numbers.

Usually EC50 stands for the concentration needed to bring the measured effect to its halfway point. Read a low EC50 as a more potent agent. Broadly, the Ki is a dissociation constant, usually derived from enzyme kinetics or from competition with a known ligand. A low value points to a stronger hold on the target.

Assay [1] concerns the target T1, Alpha-2A adrenergic receptor (Homo sapiens, UniProt P08913).
T1 sequence (P08913 whole entry): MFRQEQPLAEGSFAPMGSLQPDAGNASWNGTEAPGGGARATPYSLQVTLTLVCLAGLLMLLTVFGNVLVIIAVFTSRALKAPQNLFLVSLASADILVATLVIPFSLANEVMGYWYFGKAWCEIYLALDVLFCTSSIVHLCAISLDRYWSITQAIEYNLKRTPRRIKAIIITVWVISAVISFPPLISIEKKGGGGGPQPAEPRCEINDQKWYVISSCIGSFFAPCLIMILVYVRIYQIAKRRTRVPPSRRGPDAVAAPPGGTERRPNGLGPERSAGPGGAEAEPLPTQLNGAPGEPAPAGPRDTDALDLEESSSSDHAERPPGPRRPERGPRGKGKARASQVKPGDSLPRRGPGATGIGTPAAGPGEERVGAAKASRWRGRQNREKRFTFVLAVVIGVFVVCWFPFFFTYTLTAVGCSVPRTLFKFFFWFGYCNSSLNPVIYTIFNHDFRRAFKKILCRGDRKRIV
As to the kind of experiment: Agonist potency at Alpha-2A adrenergic receptor assayed in CHO cells expressing human alpha 2a. The format is functional, cell-based.

In assay [2] the target is T2, Alpha-1D adrenergic receptor (Homo sapiens, UniProt P25100).
T2 sequence (P25100 whole entry): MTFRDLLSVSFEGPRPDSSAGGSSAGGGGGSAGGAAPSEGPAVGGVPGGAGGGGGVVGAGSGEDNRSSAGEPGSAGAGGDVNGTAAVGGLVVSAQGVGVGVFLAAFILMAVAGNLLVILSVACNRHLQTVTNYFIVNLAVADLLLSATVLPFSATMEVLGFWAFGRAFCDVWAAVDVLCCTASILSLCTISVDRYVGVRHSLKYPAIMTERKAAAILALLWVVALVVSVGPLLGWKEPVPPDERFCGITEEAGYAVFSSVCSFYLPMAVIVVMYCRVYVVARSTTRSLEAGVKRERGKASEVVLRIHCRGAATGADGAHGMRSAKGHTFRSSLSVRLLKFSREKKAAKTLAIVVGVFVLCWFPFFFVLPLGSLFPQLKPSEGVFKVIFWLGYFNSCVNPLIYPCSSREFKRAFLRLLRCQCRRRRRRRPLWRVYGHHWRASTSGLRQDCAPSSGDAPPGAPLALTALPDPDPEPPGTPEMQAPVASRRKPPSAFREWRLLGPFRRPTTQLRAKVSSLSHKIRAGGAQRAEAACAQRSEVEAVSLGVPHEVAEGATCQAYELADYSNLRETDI
As to the kind of experiment: Agonist potency at aAlpha-1D adrenergic receptor assayed in rat-1 fibroblasts expressing human Alpha-1D adrenergic receptor. The format is functional. The procedure, abridged: (§1)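 Human α1a, α1b or α1d receptors expressed in Rat-1 fibroblasts (DMEM, 10% heat-inactivated FBS, 0.6 mg/mL G418). Cells were plated at 6000/well and grown 48 h at 37 °C. They were loaded 2 h at 37 °C with Calcium Green (4 μM), pluronic acid 0.2% and probenecid 2.5 mM in HEPES buffer pH 7.4, then read by FLIPR at room temperature: 10 s baseline, 50 s after compound. 11-point curves were expressed as % of the 40 μM phenylephrine response; top concentration typically 5 μM.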

Assay [3] deals with T3, Alpha-1A adrenergic receptor (Homo sapiens, UniProt P35348).
T3 sequence (P35348 whole entry): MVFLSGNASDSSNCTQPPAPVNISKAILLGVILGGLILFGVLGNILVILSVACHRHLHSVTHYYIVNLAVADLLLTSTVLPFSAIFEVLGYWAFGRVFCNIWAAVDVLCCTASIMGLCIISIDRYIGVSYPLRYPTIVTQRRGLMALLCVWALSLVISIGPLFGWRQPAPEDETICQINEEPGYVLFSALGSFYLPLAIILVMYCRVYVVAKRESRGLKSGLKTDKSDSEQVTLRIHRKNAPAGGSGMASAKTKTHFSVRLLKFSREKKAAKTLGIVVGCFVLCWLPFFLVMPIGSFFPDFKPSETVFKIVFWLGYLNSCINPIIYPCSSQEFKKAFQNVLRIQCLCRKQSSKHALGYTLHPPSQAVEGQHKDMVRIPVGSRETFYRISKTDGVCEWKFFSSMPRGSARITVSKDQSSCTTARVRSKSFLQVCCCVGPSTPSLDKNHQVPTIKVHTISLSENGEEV
As to the kind of experiment: Agonist potency at Alpha-1 adrenergic receptor assayed in rat-1 fibroblasts expressing human Alpha-1 adrenergic receptor. It counts as functional. The procedure, abridged:
as §1

The target of assay [4] is T1, Alpha-2A adrenergic receptor. The assay can be described thus: Affinity to human aAlpha-2A adrenergic receptor determined by radioligand binding techniques from chinese hamster ovary (CHO) cells. It counts as cell-based.
For assay [5], the target named is T4, Alpha-2A adrenergic receptor (Homo sapiens) (UniProt P08913).
T4 sequence (whole entry): T1 sequence (P08913 whole entry)
The assay can be described thus: Agonist potency at Alpha-2A adrenergic receptor assayed in CHO cells expressing human alpha-2a. It counts as functional, cell-based.

Assay [6] has as its target T5, Alpha-2C adrenergic receptor (Homo sapiens) (UniProt P18825).
T5 sequence (whole entry): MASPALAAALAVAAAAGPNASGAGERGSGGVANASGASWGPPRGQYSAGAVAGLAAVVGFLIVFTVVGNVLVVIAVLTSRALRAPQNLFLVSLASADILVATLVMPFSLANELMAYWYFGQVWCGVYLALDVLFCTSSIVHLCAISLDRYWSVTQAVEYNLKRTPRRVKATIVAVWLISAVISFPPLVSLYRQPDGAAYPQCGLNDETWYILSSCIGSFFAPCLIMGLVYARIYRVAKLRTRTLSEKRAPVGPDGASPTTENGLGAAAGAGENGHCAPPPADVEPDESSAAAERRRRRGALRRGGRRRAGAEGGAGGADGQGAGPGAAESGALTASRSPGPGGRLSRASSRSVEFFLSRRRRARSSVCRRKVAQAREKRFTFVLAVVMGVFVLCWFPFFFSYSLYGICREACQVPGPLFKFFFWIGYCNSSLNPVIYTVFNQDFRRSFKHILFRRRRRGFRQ
As to the kind of experiment: Efficacy as percentage of the maximal effect observed for nonselective agonist UK-14304 in CHO cells expressing human Alpha-2A adrenergic receptor. The format is functional, cell-based. The method, boiled down: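 Human α2A receptor in CHO cells, cAMP assay. Cells were preincubated with compound or UK14304 for 30 min at 37 °C with IBMX 300 μM. […] Efficacy is relative to the UK14304 maximum.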

In assay [1], `CSc1ccccc1NCC1=NCCN1` gave a half-maximal effective concentration (EC50) of 39.8 nM.

As to `CS(=O)(=O)c1cc(F)ccc1NCC1=NCCN1`, the EC50 in assay [2] is over 100000 nM; in assay [3], 437 nM.

On to `CCCS(=O)(=O)c1ccccc1NCC1=NCCN1`, for which the Ki in assay [4] was over 7940 nM. The compound further had a pEC5 in assay [5] of under 5.

Compound `CC(C)S(=O)(=O)c1ccccc1NCC1=NCCN1` returned a Max in assay [6] of 14%.
